# Screening results (PubChem BioAssay)
# Pf Dd2 growth – P. falciparum Dd2 growth inhibition; SYBR Green, 72 h; hits give low values; activity change, % at 10 µM; actives 2.3% (n = 94,000); in the data active = activity change below about -80%; inconclusive = no clear call, values can overlap the other calls
# IDH1 R132H inh – inhibitors of human IDH1 R132H. O75874. IDH1 R132H reductase, diaphorase/resazurin fluorescence, 60 min. inhibition, % at 10 µM. actives 0.18% (n = 70,000). AID 624101; in the data active = inhibition above about 34%; inconclusive = no clear call, values can overlap the other calls; inactive = below about 11%;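 also: 0% = DMSO and 100% = no enzyme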
# Target sequence (O75874 whole entry R132H): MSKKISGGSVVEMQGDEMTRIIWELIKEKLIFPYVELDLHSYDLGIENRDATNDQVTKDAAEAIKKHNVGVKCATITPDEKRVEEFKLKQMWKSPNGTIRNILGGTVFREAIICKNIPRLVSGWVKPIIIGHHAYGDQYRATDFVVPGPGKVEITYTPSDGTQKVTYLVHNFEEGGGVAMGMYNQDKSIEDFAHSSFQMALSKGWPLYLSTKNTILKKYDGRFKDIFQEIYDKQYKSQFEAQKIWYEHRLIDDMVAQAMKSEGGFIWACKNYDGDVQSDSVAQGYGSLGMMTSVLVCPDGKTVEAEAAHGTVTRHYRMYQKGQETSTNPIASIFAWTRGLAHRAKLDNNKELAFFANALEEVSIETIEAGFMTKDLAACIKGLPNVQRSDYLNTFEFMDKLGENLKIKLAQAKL
# KDM4C inh – KDM4C (human) demethylase inhibition; Q9H3R0; GST-KDM4C 2-372, H3K9me3 peptide, LANCE TR-FRET; inhibition, % at 12.5 µM; actives 0.15% (n = 96,000); AID 720574;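 active = mean replicate inhibition above about 25%, with at least 55% of replicates also reaching it, limit read from the data, passing the limit was not always enough; inconclusive = only one of those two conditions met; inactive = neither condition met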
#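 material = GST-tagged GASC-1 (JMJD2C) catalytic fragment, aa 2-372 | amount = enzyme final amount 10 nM | medium = HEPES buffer, pH 7.5, plus ascorbate | also added = H3K9me3 peptide substrate, Fe(II), 2-oxoglutarate | dosing = single dose | times = 30 min demethylation and 1 h detection at room temperature | detection = LANCE TR-FRET | read-out basis = Fall in 671/618 emission ratio as inhibition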
# T cruzi growth-1 – T. cruzi proliferation inhibition | actives 5.9% (n = 77,000) | AID 624255 | T. cruzi beta-gal in NIH3T3, GalScreen luminescence, 90 h | inhibition, % at 8.34 µM;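 active = mean inhibition above about 93%, with at least 55% of replicates each passing it, limit read from the data, passing the limit was not always enough; inconclusive = only one of those two conditions holds; inactive = neither condition holds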
# T cruzi growth-2 – blocks T. cruzi growth in NIH3T3 host cells; shares compounds with T cruzi growth-1; T. cruzi beta-gal in NIH3T3, GalScreen luminescence, 90 h; inhibition, % at 8.35 µM; actives 72% (n = 5,600);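 active = mean replicate inhibition above about 95% and at least 55% of replicates individually reaching it, limit read from the data; inconclusive = only one of the two criteria is met; inactive = neither criterion is met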
# T cruzi growth-3 – blocks T. cruzi growth in NIH3T3 host cells; shares compounds with T cruzi growth-1; inhibition, % at 2.09 µM; actives 21% (n = 5,600); T. cruzi beta-gal in NIH3T3, GalScreen luminescence, 90 h;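 active = mean inhibition above about 95%, with at least 55% of replicates also reaching it, limit read from the data; inconclusive = meets just one of the two conditions; inactive = meets neither condition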;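 also: plate controls were neutral control median for no effect and positive control median for full effect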
# 3T3 cytotox – kills mouse NIH/3T3 fibroblasts | shares compounds with T cruzi growth-1 | NIH/3T3 viability, CellTiter-Glo ATP luminescence, 90 h | cytotoxicity (signal decrease), % at 8.35 µM | actives 14% (n = 5,600);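 active = mean signal decrease across replicates above about 35% based on untreated-well scatter, with enough replicates individually passing, limit read from the data; inconclusive = no rule stated though some were filed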;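 also: 0% = median of neutral control wells and 100% = median of positive control wells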
# 3T3 cytotox 2 – NIH/3T3 (mouse) viability loss; actives 56% (n = 5,600); inhibition, % at 24.9 µM; AID 651744; shares compounds with T cruzi growth-1; NIH/3T3 viability, CellTiter-Glo ATP luminescence, 90 h;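 active = mean loss of cell viability signal at or above a set limit, and enough replicates individually reaching it; inconclusive = meets only the mean limit or only the replicate share; inactive = meets neither condition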;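 also: 0% = median of neutral control wells and 100% = median of positive control wells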
# Active calls of the source: *; ? = inconclusive; · = not tested or not shown. Shown are actives, neighbours in structure and some others; about 5.8% of the full set was active somewhere.
SMILES,Pf Dd2 growth,IDH1 R132H inh,KDM4C inh,T cruzi growth-1,T cruzi growth-2,T cruzi growth-3,3T3 cytotox,3T3 cytotox 2
CC(C)(O)C(O)Cc1cc2ccc(=O)oc2cc1O (stereo not given),·,0,·,·,·,·,·,·
CCc1ccc(CCC(=O)Nc2cc(Cl)ccc2Cl)o1,·,-1,·,·,·,·,·,·
C[C@H](CO)N1C[C@H](C)[C@H](CN(C)C(=O)NC2CCCCC2)OCCCC[C@H](C)Oc2ccc(N(C)C)cc2C1=O,-52,·,10,111*,52,20,-19,-37
COc1ccccc1-c1ccc2n(c1=O)C[C@H]1[C@H](CO)[C@@H](C(=O)Nc3nccs3)N(CC3CC3)[C@@H]21,-1,·,3,?,-1,-28,3,11
O=C(Nc1cc(F)ccc1F)N1CCCCN2[C@H](C1)[C@H](c1ccc(-c3cncnc3)cc1)[C@@H]2CO,23,·,0,103*,6,9,-22,4
COc1ccccc1NC(=O)C1=C(C)Nc2ncnn2C1c1ccc(C(=O)O)cc1 (stereo not given),·,0,·,·,·,·,·,·
C[C@H]1CN([C@@H](C)CO)S(=O)(=O)c2ccc(/C=C/c3ccccc3)cc2O[C@@H]1CN(C)C(=O)NC1CCCC1,-27,·,-2,99*,?,56,-1,96*
CCN1[C@H](C(=O)NCc2ccc(F)cc2)[C@@H](CO)[C@@H]2Cn3c(ccc(-c4ccccc4OC)c3=O)[C@@H]21,·,·,1,104*,69,18,17,3
CCN(CC(=O)Nc1cccc(Cl)c1C)S(=O)(=O)c1ccc(OC)cc1,·,0,·,·,·,·,·,·
COc1ccc2nc(/N=C(/N)NC(=O)N3c4ccccc4Sc4ccccc43)nc(C)c2c1,·,-1,·,·,·,·,·,·
C[C@@H]1CCCCO[C@@H](CN(C)C(=O)CCC(F)(F)F)[C@@H](C)CN([C@H](C)CO)C(=O)c2cc(NS(=O)(=O)c3ccccc3)ccc2O1,-4,-2,-3,-5,·,·,·,·
Cc1ccc(-c2ccc([C@H]3[C@H]4CN(C(=O)Nc5ccccc5)CCCCN4[C@H]3CO)cc2)cc1,17,·,-2,109*,107*,43,21,91*
COCC(=O)Nc1ccc2c(c1)OC[C@@H](C)N(Cc1cc(F)ccc1F)C[C@H](C)[C@@H](OC)CN(C)C2=O,-2,0,2,107*,74,26,21,24
C[C@H](CO)N1C[C@H](C)[C@@H](CN(C)S(=O)(=O)c2ccccc2)OCCCC[C@H](C)Oc2ccc(NS(=O)(=O)c3ccc(Cl)cc3)cc2C1=O,-4,·,25,114*,101*,67,30,9
CCn1c(SCC(=O)Nc2ccccc2C)nc2ccccc2c1=O,·,-1,·,·,·,·,·,·
O=C(C1CC1)N1CCCCN2[C@H](CO)[C@H](c3ccc(-c4cccc(F)c4)cc3)[C@@H]2C1,13,·,0,?,105*,33,25,?
C[C@H](CO)N1C[C@H](C)[C@@H](CN(C)C(=O)CC2CC2)Oc2cc(C#CCN(C)C)ccc2S1(=O)=O,-19,0,0,96*,98*,90,-6,12
COc1ccc(-c2ccc([C@H]3[C@@H](CO)N4CCCCN(C(=O)NC(C)C)C[C@H]34)cc2)cc1,-16,·,0,104*,110*,77,-10,85*
C[C@@H]1CCCCO[C@H](CN(C)C(=O)CCCN(C)C)[C@@H](C)CN([C@H](C)CO)C(=O)c2cc(NC(=O)c3ccccc3)ccc2O1,8,3,2,99*,23,-38,-11,9
CC(C)C#Cc1ccc2c(c1)O[C@@H](CN(C)CC1CCCC1)[C@H](C)CN([C@@H](C)CO)S2(=O)=O,-56,0,-1,92*,105*,53,41*,103*
COc1ccc(S(=O)(=O)N(C)C[C@H]2OCCCC[C@H](C)Oc3ccc(NC(=O)Nc4ccccc4)cc3C(=O)N([C@H](C)CO)C[C@H]2C)cc1,?,·,4,-12,·,·,·,·
